According to ChEMBL document CHEMBL3091309, “A CD4 mimic as an HIV entry inhibitor: pharmacokinetics” (Bioorg Med Chem, 2013):

How the values were obtained:
[1] = Adsorption in rhesus monkey blood cells assessed as YYA-021 level at 1 mg/ml after 2 hrs by HPLC analysis; type: ADME, cell-based, Macaca mulatta
Method in brief: (§1)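 Macaque whole blood (1.0 mL) spiked with 2-HCl in saline (5 mg/mL stock, 0.25 mL), incubated 37°C for 0, 1 or 2 h. Plasma and blood cells separated by centrifugation; cells brought to 1.0 mL with PBS, and an aliquot sonicated. In the re-addition arm, plasma was added to 1 h cells and incubated 1 h more. MeOH-extracted supernatants, phenol internal standard 600 µg/mL final, analyzed by HPLC.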

[2] = Adsorption in rhesus monkey blood cells assessed as YYA-021 level at 1 mg/ml after 1 hr followed by plasma addition by HPLC analysis; type: ADME, cell-based, Macaca mulatta; method in brief: as §1
Plasma [3] = assay: Adsorption in rhesus monkey plasma assessed as YYA-021 level at 1 mg/ml preincubated for 1 hr followed by plasma addition measured after 1 hr by HPLC analysis; type: ADME, cell-free, Macaca mulatta; method in brief: as §1
Plasma [4] = assay: Adsorption in rhesus monkey plasma assessed as YYA-021 level at 1 mg/ml after 1 hr followed by plasma addition by HPLC analysis; type: ADME, cell-free, Macaca mulatta; method in brief: as §1
[5] = Adsorption in rhesus monkey blood cells assessed as YYA-021 level at 1 mg/ml after 1 hr by HPLC analysis; type: ADME, cell-based, Macaca mulatta; method in brief: as §1
Plasma [6] = assay: Adsorption in rhesus monkey plasma assessed as YYA-021 level at 1 mg/ml after 1 hr by HPLC analysis; type: ADME, cell-free, Macaca mulatta; method in brief: as §1
[7] = Adsorption in rhesus monkey blood cells assessed as YYA-021 level at 1 mg/ml measured immediately by HPLC analysis; type: ADME, cell-based, Macaca mulatta; method in brief: as §1
Plasma [8] = assay: Plasma concentration in rhesus monkey at 13.4 mg/kg, iv measured immediately by HPLC analysis; type: ADME, organism-based, Macaca mulatta; set-up: dose 13.4 mg/kg, route intravenous; conditions: in vivo
Method in brief: (§2)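 Macaque given 70.6 mg 2-HCl in 30 mL 0.1 M sodium phosphate buffer with NaCl, pH 7.4, by cephalic vein injection. Blood (3.0 mL) taken at 0, 0.5, 1, 2, 4 and 24 h, and plasma stored at -80°C. Plasma extracted with MeOH and spiked with phenol (150 µg/mL final). Quantified by HPLC on a 20–35% CH3CN (0.1% TFA) gradient over 30 min.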

Plasma [9] = assay: Adsorption in rhesus monkey plasma at 1 mg/ml preincubated for 1 hr followed by plasma addition measured after 1 hr by HPLC analysis; type: ADME, cell-free, Macaca mulatta; method in brief: as §1
Rattus norvegicus [10] = assay: Toxicity in iv dosed Jcl:Sprague-Dawley rat assessed as renal and hepatic dysfunction; type: organism-based; conditions: in vivo
[11] = Adsorption in rhesus monkey blood cells at 1 mg/ml after 2 hrs by HPLC analysis; type: ADME, cell-based, Macaca mulatta; method in brief: as §1
Plasma [12] = assay: Adsorption in rhesus monkey plasma at 1 mg/ml after 2 hrs by HPLC analysis; type: ADME, cell-free, Macaca mulatta; method in brief: as §1
[13] = Adsorption in rhesus monkey blood cells at 1 mg/ml after 1 hr followed by plasma addition by HPLC analysis; type: ADME, cell-based, Macaca mulatta; method in brief: as §1
Plasma [14] = assay: Adsorption in rhesus monkey plasma at 1 mg/ml after 1 hr followed by plasma addition by HPLC analysis; type: ADME, cell-free, Macaca mulatta; method in brief: as §1
[15] = Adsorption in rhesus monkey blood cells at 1 mg/ml after 1 hr by HPLC analysis; type: ADME, cell-based, Macaca mulatta; method in brief: as §1
Plasma [16] = assay: Adsorption in rhesus monkey plasma at 1 mg/ml after 1 hr by HPLC analysis; type: ADME, cell-free, Macaca mulatta; method in brief: as §1
[17] = Adsorption in rhesus monkey blood cells at 1 mg/ml measured immediately by HPLC analysis; type: ADME, cell-based, Macaca mulatta; method in brief: as §1
Plasma [18] = assay: Adsorption in rhesus monkey plasma at 1 mg/ml measured immediately by HPLC analysis; type: ADME, cell-free, Macaca mulatta; method in brief: as §1
[19] = Plasma concentration in rhesus monkey at 13.4 mg/kg, iv after 24 hrs by HPLC analysis; type: ADME, organism-based, Macaca mulatta; set-up: dose 13.4 mg/kg, route intravenous; method in brief: as §2
[20] = Plasma concentration in rhesus monkey at 13.4 mg/kg, iv after 4 hrs by HPLC analysis; type: ADME, organism-based, Macaca mulatta; set-up: dose 13.4 mg/kg, route intravenous; method in brief: as §2
[21] = Plasma concentration in rhesus monkey at 13.4 mg/kg, iv after 1 hr by HPLC analysis; type: ADME, organism-based, Macaca mulatta; set-up: dose 13.4 mg/kg, route intravenous; method in brief: as §2
[22] = Plasma concentration in rhesus monkey at 13.4 mg/kg, iv after 2 hrs by HPLC analysis; type: ADME, organism-based, Macaca mulatta; set-up: dose 13.4 mg/kg, route intravenous; method in brief: as §2
[23] = Plasma concentration in rhesus monkey at 13.4 mg/kg, iv after 0.5 hrs by HPLC analysis; type: ADME, organism-based, Macaca mulatta; set-up: dose 13.4 mg/kg, route intravenous; method in brief: as §2
Rhesus monkey [24] = assay: Toxicity in iv dosed rhesus monkey; type: organism-based, Macaca mulatta; conditions: in vivo
Rhesus monkey [25] = assay: Toxicity in rhesus monkey assessed as prolonged PR interval in bradycardia at 70.6 mg, iv; type: organism-based, Macaca mulatta; conditions: in vivo
Rhesus monkey [26] = assay: Toxicity in rhesus monkey assessed as prolonged PR interval in electrocardiogram at 70.6 mg, iv; type: organism-based, Macaca mulatta; conditions: in vivo
Rhesus monkey [27] = assay: Toxicity in rhesus monkey assessed as mydriasis at 70.6 mg, iv; type: organism-based, Macaca mulatta; conditions: in vivo
[28] = Plasma concentration in Jcl:Sprague-Dawley rat at 14 mg/kg, iv after 240 mins by HPLC analysis; type: ADME, organism-based; set-up: dose 14 mg/kg, route intravenous
Method in brief: (§3)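 6-week-old Jcl:SD rats given 2.5 mg 2-HCl in 1.0 mL saline by tail-vein injection. Tail-vein blood drawn at 15, 30, 45, 60, 120 and 240 min and centrifuged to plasma. Plasma stored at -80°C, mixed with phenol internal standard (62.5 µg/mL final), filtered and quantified by HPLC. Standard curve from peak-area ratio to phenol.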

Plasma [29] = assay: Adsorption in rhesus monkey plasma assessed as YYA-021 level at 1 mg/ml measured immediately by HPLC analysis; type: ADME, cell-free, Macaca mulatta; method in brief: as §1
[30] = Plasma concentration in Jcl:Sprague-Dawley rat at 14 mg/kg, iv after 45 mins by HPLC analysis; type: ADME, organism-based; set-up: dose 14 mg/kg, route intravenous; method in brief: as §3
[31] = Plasma concentration in Jcl:Sprague-Dawley rat at 14 mg/kg, iv after 60 mins by HPLC analysis; type: ADME, organism-based; set-up: dose 14 mg/kg, route intravenous; method in brief: as §3
[32] = Plasma concentration in Jcl:Sprague-Dawley rat at 14 mg/kg, iv after 30 mins by HPLC analysis; type: ADME, organism-based; set-up: dose 14 mg/kg, route intravenous; method in brief: as §3
[33] = Plasma concentration in Jcl:Sprague-Dawley rat at 14 mg/kg, iv after 15 mins by HPLC analysis; type: ADME, organism-based; set-up: dose 14 mg/kg, route intravenous; method in brief: as §3
Rattus norvegicus [34] = assay: Toxicity in Jcl:Sprague-Dawley rat assessed as change in body weight at 5 mg/kg, iv after 2 weeks relative to control; type: organism-based; set-up: dose 5 mg/kg, route intravenous; conditions: in vivo, 336 h
[35] = Half life in rhesus monkey at 13.4 mg/kg, iv by HPLC analysis; type: ADME, organism-based, Macaca mulatta; set-up: dose 13.4 mg/kg, route intravenous; conditions: in vivo
Method in brief: (§4)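 Dosed by cephalic vein injection in 30 mL 0.1 M sodium phosphate buffer with NaCl, pH 7.4. Blood (3.0 mL) was drawn at 0, 0.5, 1, 2, 4 and 24 h. Plasma was separated and stored at -80°C, then MeOH-extracted. Supernatant was spiked with phenol internal standard (final 150 µg/mL) and filtered for HPLC, quantified against a peak-area-ratio calibration curve.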

[36] = Volume of distribution in rhesus monkey at 13.4 mg/kg, iv after 24 hrs by HPLC analysis; type: ADME, organism-based, Macaca mulatta; set-up: dose 13.4 mg/kg, route intravenous; conditions: in vivo; method in brief: as §4
[37] = Initial plasma concentration in rhesus monkey at 13.4 mg/kg, iv; type: ADME, organism-based, Macaca mulatta; set-up: dose 13.4 mg/kg, route intravenous; method in brief: as §4
[38] = Initial plasma concentration in Jcl:Sprague-Dawley rat at 14 mg/kg, iv by HPLC analysis; type: ADME, organism-based; set-up: dose 14 mg/kg, route intravenous
Method in brief: (§5)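 Jcl:SD rats (6 weeks old) dosed iv via tail vein with 2.5 mg 2-HCl in 1.0 mL saline. Plasma sampled from 15 to 240 min and assayed by HPLC with phenol internal standard. Parameters derived from the plasma concentration–time course.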

Rattus norvegicus [39] = assay: Volume of distribution in Jcl:Sprague-Dawley rat at 14 mg/kg, iv by HPLC analysis; type: ADME, organism-based; set-up: dose 14 mg/kg, route intravenous; conditions: in vivo; method in brief: as §5
[40] = Half life in Jcl:Sprague-Dawley rat at 2.5 mg, iv by HPLC analysis; conditions: in vivo

Work on `Cc1ccc(NC(=O)C(=O)NC2CC(C)(C)NC(C)(C)C2)cc1.Cl` yielded an Activity [1] of 61 µg/mL, an Activity [2] of 17.9 µg/mL and an Activity (Plasma [3]) of 46 µg/mL. The Activity (Plasma [4]) was 92.4 µg/mL, the Activity [5] was 67.2 µg/mL and the Activity (Plasma [6]) was 102 µg/mL. It also gave an Activity [7] of 64.2 µg/mL, a Cp (Plasma [8]) of 149 ng/mL and an Activity (Plasma [9]) of 51.2 µg/mL. The MTD (Rattus norvegicus [10]) was 2.5 mg, the Activity [11] was 68 µg/mL and the Activity (Plasma [12]) was 105 µg/mL. The Activity [13] was 19.9 µg/mL, the Activity (Plasma [14]) was 102.9 µg/mL and the Activity [15] was 74.8 µg/mL. It also gave an Activity (Plasma [16]) of 113.6 µg/mL, an Activity [17] of 71.5 µg/mL and an Activity (Plasma [18]) of 133.7 µg/mL. For the same molecule, the concentration at 24 h [19] was 415 ng/mL, the concentration at 4 h [20] was 392 ng/mL and the concentration at 1 h [21] was 1260 ng/mL. The concentration at 2 h [22] was 1090 ng/mL, the concentration at 0.5 h [23] was 1330 ng/mL and the MTD (Rhesus monkey [24]) was 35.3 mg. For the same molecule, the Activity (Rhesus monkey [25]) was “Toxic”, the Activity (Rhesus monkey [26]) was “Toxic” and the Activity (Rhesus monkey [27]) was “Toxic”. It also gave a concentration at 4 h [28] of 1120 ng/mL, an Activity (Plasma [29]) of 120 µg/mL and a concentration at 0.75 h [30] of 1510 ng/mL. The concentration at 1 h [31] was 620 ng/mL, the concentration at 0.5 h [32] was 2100 ng/mL and the concentration at 0.25 h [33] was 6010 ng/mL. For the same molecule, the Activity (Rattus norvegicus [34]) was “Non-toxic”.

With `Cc1ccc(NC(=O)C(=O)NC2CC(C)(C)NC(C)(C)C2)cc1` the half-life [35] was 98.4 min, the Vd [36] was 47.1 L and the C0 [37] was 1500 ng/mL. It also gave a C0 [38] of 17300 ng/mL, a Vd (Rattus norvegicus [39]) of 145 mL and a half-life [40] of 8.46 min.
